According to ChEMBL document CHEMBL4725355, “Design, Synthesis, and Preclinical Evaluation of 3-Methyl-6-(5-thiophenyl)-1,3-dihydro-imidazo[4,5-b]pyridin-2-ones as Selective GluN2B Negative Allosteric Modulators for the Treatment of Mood Disorders” (J Med Chem, 2020):
Values after ≈ are worked out from the molar mass of the structure shown.

Legend:
[1] = Half life in monkey at 0.1 mg/kg, iv by LC-MS/MS analysis; assay type: ADME, organism-based, Macaca mulatta; conditions: rhesus monkey, in vivo
[2] = Oral bioavailability in dog at 0.5 mg/kg by LC-MS/MS analysis; assay type: ADME, organism-based, Canis lupus familiaris; conditions: in vivo
[3] = Clearance in dog at 0.1 mg/kg, iv by LC-MS/MS analysis; assay type: ADME, organism-based, Canis lupus familiaris; conditions: in vivo
[4] = Tmax in mouse at 2.5 mg/kg, po by LC-MS/MS analysis; assay type: ADME, organism-based; conditions: in vivo
[5] = Drug level in Sprague-Dawley rat brain hippocampus at 0.03 mg/kg, iv after 60 min by LC-MS/MS analysis; assay type: ADME, organism-based; conditions: read-out: Drug uptake
In short: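 Single i.v. dose of 0.03 mg/kg in 50% (w/v) PEG/water, pH 7.4; rats n=3 per group, killed at 5, 10, 30, 60 and 120 min. Cerebellum, cortex, striatum and hippocampus dissected, weighed and homogenized; drug quantified by LC-MS/MS and normalized to tissue weight. P<0.05 taken as significant versus cerebellum.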

[6] = Tmax in Sprague-Dawley rat brain at 3 mg/kg, po by LC-MS/MS analysis; assay type: ADME, organism-based
In short: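 Rats dosed orally at 3 mg/kg in 20% HP-β-CD. Brain concentrations were measured over a 6 h time course (0.5, 2, 6 h) alongside ex vivo GluN2B occupancy, n=2.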

[7] = Tmax in Sprague-Dawley rat at 1000 mg/kg, po administered via gavage after 24 hrs using HPMC formulation by LC-MS/MS analysis; assay type: ADME, organism-based; conditions: in vivo
In short: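 Single oral gavage of a 5% HPMC suspension at 125, 250, 500 or 1000 mg/kg to male Sprague Dawley rats, 3 per group. Plasma was sampled at 6 time points from 0.5 to 24 h.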

[8] = Clearance in monkey at 0.1 mg/kg, iv by LC-MS/MS analysis; assay type: ADME, organism-based, Macaca mulatta; conditions: rhesus monkey, in vivo
[9] = Cmax in Sprague-Dawley rat at 500 mg/kg, po administered via gavage after 24 hrs using HPMC formulation by LC-MS/MS analysis; assay type: ADME, organism-based; parameters: route oral, time 24 hrs, dose 500 mg/kg; conditions: in vivo
In short: (§1)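 Single oral gavage dose to male Sprague Dawley rats, 3 per dose level. Vehicles were a standard suspension in 5% HPMC (125, 250, 500 or 1000 mg/kg) or a nanosuspension (API:polymer 4:1), with stock diluted in vehicle on the day of dosing (100, 250 or 500 mg/kg). Blood was sampled at time points from 0.5 to 24 h.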

[10] = AUC (infinity) in Sprague-Dawley rat at 0.5 mg/kg, iv by LC-MS/MS analysis; assay type: ADME, organism-based; parameters: route intravenous, time infinity, dose 0.5 mg/kg; conditions: in vivo
In short: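 Rat PK with IV and PO dosing, n=3. The usual doses were 0.5 mg/kg IV and 2.5 mg/kg PO in 20% HP-β-CD. One compound was instead given at 0.1 mg/kg IV and 0.5 mg/kg PO.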

[11] = AUC (0 to 24 hrs) in Sprague-Dawley rat at 250 mg/kg, po administered via gavage after 24 hrs using HPMC formulation by LC-MS/MS analysis; assay type: ADME, organism-based; parameters: route oral, dose 250 mg/kg, time <=24; conditions: in vivo; in short: as §1
[12] = Displacement of 3-[3H] 1-(azetidin-1-yl)-2-[6-(4-fluoro-3-methyl-phenyl)pyrrolo[3,2-b]pyridin-1-yl]ethanone from GluN1a/GluN2B receptor in […] measured after 2 hrs by liquid scintillation counting method; assay type: tissue-based, Cortex
[13] = Intrinsic clearance in dog liver microsomes at 1 uM after 5 to 60 mins in presence of NADPH by LC-MS/MS analysis; assay type: ADME, Canis lupus familiaris, Microsome; conditions: time 5-60 min, read-out: CLH
[14] = Volume of distribution at steady state in monkey at 0.1 mg/kg, iv by LC-MS/MS analysis; assay type: ADME, organism-based, Macaca mulatta; conditions: rhesus monkey, in vivo, read-out: Vdss
[15] = target: Cytochrome P450 2C9 (Homo sapiens, UniProt P11712); test: Inhibition of CYP2C9 in human liver microsomes using tolbutamide as substrate measured after 15 mins by LC-MS/MS analysis; assay type: ADME
In short: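 Human liver microsomes incubated with isoform-specific probe substrates and the test compound at concentrations up to 20 µM. IC50 derived from inhibition of metabolite formation; mean of two independent experiments, with known specific inhibitors as positive controls.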

[16] = Displacement of 3-[3H] 1-(azetidin-1-yl)-2-[6-(4-fluoro-3-methyl-phenyl)pyrrolo[3,2-b]pyridin-1-yl]ethanone from GluN1a/GluN2B receptor in rat cortex membranes measured after 2 hrs by liquid scintillation counting method; assay type: cell membranes
In short: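 Rat adult cortex was homogenized in 50 mM Tris pH 7.4, and membranes were washed by centrifugation. Membranes were incubated with the [3H] pyrrolopyridine tracer and test compound for 2 h at room temperature with shaking. Non-specific binding was defined with 10 µM CP-101,606. Bound tracer was separated by filtration on PEI-soaked GF/B filters and counted by liquid scintillation. Ki was obtained from a competition fit using tracer Kd; three independent runs in duplicate.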

[17] = Ex vivo receptor occupancy at GluN2B in po dosed Sprague-Dawley rat assessed as 3-[3H] 1-(azetidin-1-yl)-2-[6-(4-fluoro-3-methyl-phenyl)pyrrolo[3,2-b]pyridin-1-yl]-ethanone labelling measured after 60 mins by autoradiography; assay type: functional, organism-based
In short: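 Oral dosing at 8 dose levels in 20% HP-β-CD; 3 rats per group. GluN2B occupancy in hippocampus measured 60 min post dose by ex vivo radiotracer autoradiography and calculated versus naïve controls, mean ± SEM. Plasma concentrations paired with occupancy to derive EC50 and dose ED50.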

[18] = Rattus norvegicus, Sprague-Dawley, po, 1 h, time 60 min

Sequence of Cytochrome P450 2C9 (P11712 whole entry, canonical isoform): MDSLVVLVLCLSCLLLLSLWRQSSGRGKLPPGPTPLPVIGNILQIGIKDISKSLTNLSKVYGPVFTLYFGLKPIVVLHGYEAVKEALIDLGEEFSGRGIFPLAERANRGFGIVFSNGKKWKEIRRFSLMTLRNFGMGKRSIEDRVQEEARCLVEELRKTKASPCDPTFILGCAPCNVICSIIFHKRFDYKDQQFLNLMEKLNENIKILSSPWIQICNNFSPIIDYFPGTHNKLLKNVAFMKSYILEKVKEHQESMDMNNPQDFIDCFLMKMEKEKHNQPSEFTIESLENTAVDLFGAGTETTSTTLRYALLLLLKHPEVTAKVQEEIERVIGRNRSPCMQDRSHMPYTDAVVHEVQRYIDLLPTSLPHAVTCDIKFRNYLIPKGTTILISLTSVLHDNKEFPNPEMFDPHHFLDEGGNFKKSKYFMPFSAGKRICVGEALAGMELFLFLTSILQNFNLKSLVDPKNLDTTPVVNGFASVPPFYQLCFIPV

half-life [1]: 66 min
bioavailability [2]: 43%
clearance [3]: 17 mL/min/kg
Tmax [4]: 18 min
concentration at 1 h [5]: 20.9 ng/mL
Tmax [6]: 30 min
Tmax [7]: 138 min
clearance [8]: 9 mL/min/kg
Cmax [9]: 6140 ng/mL
AUC(0-inf) [10]: 277 ng·h/mL
AUC(0-t) [11]: 19700 ng·h/mL
Ki [12]: 15 nM
microsomal CLint at 1 µM [13]: 14.7 µL/min/mg
Vd [14]: 0.8 L/kg
IC50 [15]: > 50000 nM
Ki [16]: 16 nM
EC50 ([17]; Rattus norvegicus, Sprague-Dawley): 0.407 µg/mL (≈ 1.03 µM)
SMILES: Cn1c(=O)n(CC(=O)N2CCC2)c2cc(-c3ccc(C(F)(F)F)s3)cnc21
ED50 [17, 18]: 0.86 mg/kg
ED70 [17, 18]: 1.44 mg/kg
EC70 ([17]; time 60 min, 1 h): 0.716 µg/mL (≈ 1.81 µM)
fEC70 ([17]; time 60 min, 1 h): 40 ng/mL
